Only some compounds are listed: those with a hit (about 2.6% of all), similar ones and a draw of the others.
SIRT5 inh: blocks human SIRT5 desuccinylation of peptide | Q9NXA8 | Purified SirT5, succinyl-peptide AMC, trypsin-coupled fluorescence | inhibition, % at 15 µM | 1.1% of 330,000 active; in the data active = inhibition above about 15%
Target sequence (Q9NXA8 whole entry, looked up): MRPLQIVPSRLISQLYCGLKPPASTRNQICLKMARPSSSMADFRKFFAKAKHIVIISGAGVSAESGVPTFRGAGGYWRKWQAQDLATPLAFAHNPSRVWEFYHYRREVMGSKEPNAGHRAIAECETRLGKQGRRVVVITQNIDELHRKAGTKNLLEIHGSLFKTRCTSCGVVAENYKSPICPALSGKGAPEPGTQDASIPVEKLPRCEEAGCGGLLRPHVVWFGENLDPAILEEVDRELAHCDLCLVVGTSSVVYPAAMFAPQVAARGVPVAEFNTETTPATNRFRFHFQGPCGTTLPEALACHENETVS
NSD2 HMT inh: inhibitors of human histone methyltransferase NSD2; NSD2 peptide methylation, AlphaScreen, 120 min; 0.54% of 310,000 active; AID 743445; inhibition, % at 12.5 µM; O96028; in the data active = inhibition above about 50%
Casp6 inh: inhibitors of human caspase-6 | purified caspase-6, Z-VEID-R110 cleavage fluorescence | P55212 | inhibition, % at 12.5 µM | 0.53% of 350,000 active;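 active = mean inhibition across replicates at least about 35%, with every replicate also reaching that limit, limit read from the data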;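 note: 0% = median of neutral control wells and 100% = no fluorescence left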
UCH37 inh: inhibitors of human deubiquitinating enzyme UCH37; inhibition, % (no concentration beside the values); purified proteasome/UCH37, Ub-AMC cleavage fluorescence; AID 588478; 0.33% of 330,000 active;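 active = mean inhibition over replicate wells above about 20%, limit read from the data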;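 note: 0% = compound-free wells with enzyme and 100% = wells lacking proteasome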
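Schedule: 30 min plus 25 min, room temperature / Material: human UCH37 within purified proteasomes / Technique: AMC fluorescence intensity at 355/460 nm / Buffer or medium: pH 7.4 Tris-HCl (50 mM) with ovalbumin, ATP-MgCl2, DTT / Controls: wells without proteasome as full block, compound-free enzyme plus substrate as uninhibited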
FGF22 binding: binders of recombinant human FGF22 by thermal shift. activity (Tm shift, normalised), % at 9.99 µM. SYPRO orange fluorescence; percent of sucrose octasulfate shift, DMSO zero. 1.5% of 340,000 active. Q9HCT0;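 active = mean Tm shift, scaled 0 neutral to 100 positive control, at about 1.3% or above, every replicate too, limit read from the data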
UCH37 reconfirm: confirmation of human UCH37 deubiquitinating enzyme inhibitors. AID 624100. inhibition, % at 20 µM. shares compounds with UCH37 inh. Proteasome-bound UCH37, Ub-AMC cleavage fluorescence. 27% of 480 active;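 active = average inhibition over replicates above about 50%, so the earlier screening hit is confirmed, limit read from the data; inactive = the rest, counted as false positives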;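 note: based on cleavage rate fitted by regression over a 30 min kinetic read; 0% = proteasome plus Ub-AMC and 100% = Ub-AMC without proteasome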
The depositor's hits bear a star; . = no result given; ! = not active in a repeat.

SMILES	SIRT5 inh	NSD2 HMT inh	Casp6 inh	UCH37 inh	FGF22 binding	UCH37 reconfirm
C[C@@H]1CN([C@H](C)CO)C(=O)Cc2cc(NC(=O)NC3CCCCC3)ccc2O[C@@H]1CN(C)C	-3	.	2	.	0	.
CC(C)c1ccc(C(CC(=O)O)N2Cc3ccccc3C2=O)cc1 (stereo not given)	-3	-3	-3	62*	0	81*
COc1ccc(C)cc1S(=O)(=O)N1CCC(C(=O)NCCC2=CCCCC2)CC1	.	-3	.	32*	.	6
N#C[C@H]1[C@@H](c2ccccc2-c2ccccc2)[C@H](CO)N1C(=O)NC1CCCCC1	8	.	0	.	.	.
COc1cc(OC)c(OC)cc1C=NNC(=O)c1cnccn1	.	.	.	41*	.	27
CO[C@H]1CC[C@@H]2CCN(C)C(=O)[C@@H](C)[C@H](OC)CN(C)C(=O)c3cccc(C#N)c3OC[C@H]1O2	1	.	-1	.	0	.
CCOC(=O)c1c(/N=C/C2=C(O)CC(C)(C)CC2=O)sc2c1CCCC2	-7	1	2	.	0	.
Cc1ccc(-n2c(=O)cc(N3CCc4ccccc4C3)[nH]c2=O)cc1	.	0	.	34*	.	32
NC(=O)C1CCN(C2=C(Cl)C(=O)c3ccccc3C2=O)CC1	.	88*	.	82*	.	17
COc1ccc(CN(C)C[C@H]2OCCCC[C@@H](C)Oc3ccc(NS(=O)(=O)c4cn(C)cn4)cc3C(=O)N([C@@H](C)CO)C[C@@H]2C)cc1	0	.	0	.	0	.
Cc1cccc(NC2=C(NC(=O)c3ccccc3)C(=O)c3ccccc3C2=O)c1	.	49	.	52*	.	42
COC(=O)c1ccccc1NC1=C/C(=N\S(=O)(=O)c2cccs2)c2ccccc2C1=O	.	10	1	30*	-1	55*!
O=C1C(Cl)=C(Nc2ccc3cn[nH]c3c2)C(=O)c2ccccc21	-2	.	4	46*	-1	13
CCOc1ccc(C(=O)NCCC2=CCCCC2)cc1OCC	1	4	5	32*	0	35
CC(=O)Nc1ccc(S(=O)(=O)/N=C2\C(=O)c3ccccc3C([O-])=C2n2cc[n+](-c3ccccn3)c2)cc1	3	46	68*	57*	0	58*
COc1cccc(NC(=O)N2CC(=O)N3[C@@H](CO)[C@H](c4ccc(C5=CCCCC5)cc4)[C@@H]3C2)c1	-1	.	1	.	.	.
CO[C@@H]1CN(C)C(=O)c2ccc(NS(C)(=O)=O)cc2OC[C@@H](C)N(CC2CC2)C[C@H]1C	-1	.	-11	.	0	.
O=C(CN1C(=O)NC2(CCCCC2)C1=O)N1CCc2ccccc2C1	1	-3	-1	3	0	.
C[C@@H]1CN([C@@H](C)CO)C(=O)c2cc(NS(=O)(=O)c3ccc(F)cc3)ccc2O[C@H]1CN(C)S(=O)(=O)c1ccc(Cl)cc1	0	.	-4	.	0	.
C[N+]1(C)CCC(=C2c3ccccc3CC(=O)c3sccc32)CC1	.	.	.	75*	.	19
CC1Cc2ccccc2N1C(=S)NC(=O)c1ccco1 (stereo not given)	1	2	2	7	.	.
C/C=C/c1ccc2c(c1)O[C@H](CN(C)Cc1ccccc1)[C@H](C)CN([C@H](C)CO)S2(=O)=O	0	.	3	.	0	.
Cc1ccoc1C(=O)NCCCNC(=O)c1occc1C	.	-57	.	48*	.	6
C[C@H](CO)N1C[C@H](C)[C@H](CN(C)S(=O)(=O)c2ccc(F)cc2)Oc2ncc(C#Cc3ccc(C(F)(F)F)cc3)cc2C1=O	7	.	-3	.	0	.
COc1ccc(NC(=O)CSc2nc(N)c(C#N)cc2C#N)cc1	0	4	-1	1	0	.
SMILES	SIRT5 inh	NSD2 HMT inh	Casp6 inh	UCH37 inh	FGF22 binding	UCH37 reconfirm
CN(C[C@H](c1ccccc1)N(C[C@H](Cc1ccccc1)N(CCc1ccccc1)N=O)N=O)N=O	1	.	4	37*	0	9
COc1cc(OC)c([N+](=O)[O-])cc1C=NNC(=O)c1ccncc1	.	.	.	44*	.	15
COCCCNC(=S)NNC(=O)c1ccc2c(c1)OCO2	-8	-1	-1	37*	.	22
C[C@@H]1CN([C@@H](C)CO)C(=O)Cc2cc(NC(=O)Cc3cn(C)c4ccccc34)ccc2O[C@H]1CN(C)C	-5	.	0	.	0	.
CC1=C(SCc2ccccc2)C(=O)c2ccccc2C1=O	3	22	64*	32*	0	48
CC(=O)N(N=C1Sc2ccccc2C1=O)c1cccc(C)c1	.	.	.	81*	.	72*
O=C(CP(=O)(c1ccccc1)c1ccccc1)NN=Cc1cc(Br)cc(Br)c1O	.	.	.	-6	.	.
COc1cc(NCCCCCCN)c2ncccc2c1OC	5	.	85*	69*	-1	70*
Cc1nc2c(C#N)cnn2c2c1CCNN2C	1	.	3	-3	0	.
COc1ccc2c3c(n(C)c2c1)[C@H](CO)N(C(=O)C1CC1)CC31CCN(CC2CCCC2)CC1	0	.	-1	.	0	.

High-throughput results (PubChem BioAssay)
